Legend:
[1] = Lipophilicity, log P of the compound; format: physicochemical; details: octanol/water
[2] = Antioxidant activity against superoxide dismutase like activity after 15 mins by NBT spectrometric assay; format: functional
Outline: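 Superoxide-scavenging (SOD-like) activity by NBT method, run in triplicate. Mix of 2.1 ml 0.2 M Tris buffer and 1 ml NBT with test solution, held on ice 15 min. KO₂ (1.5 ml) then added with stirring. Absorbance at 560 nm read every 30 s over 5 min. Ascorbic acid as standard.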

BT-20 = experiment: Cytotoxicity against human estrogen receptor-deficient BT20 cells after 24 hrs by MTT assay; format: functional, cell-based; details: BT-20, 24 h
Outline: (§1)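 Cells grown at 37 °C, 5% CO₂, with penicillin (50 U/ml), streptomycin and 10% fetal calf serum; lines STR-authenticated. 3 × 10³ cells seeded per well. Compounds in DMSO added 24 h after seeding. Eight replicate wells per treatment; experiments repeated at least three times. End-point: MTT 0.5 mg/ml, 2 h at 37 °C, then DMSO 30 min at room temperature; absorbance read.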

BXPC-3 = experiment: Cytotoxicity against human BxPC3 cells expressing COX2 after 24 hrs by MTT assay; format: functional, cell-based; details: BXPC-3, 24 h; outline: as §1

logP [1]	IC50 [2] [µM]	SMILES	IC50 (BT-20) [µM]	IC50 (BXPC-3) [µM]
3.51	5.68	O=C(/C=C/c1ccc(F)c(F)c1)c1ccccc1O	32.8	26.7
2.42	6.07	O=C(/C=C/c1ccc(O)cc1O)c1ccccc1O	52.9	68.6
3.51	5.27	O=C(/C=C/c1ccc(F)cc1F)c1ccccc1O	26.4	18.7
2.42	9.23	O=C(/C=C/c1ccc(O)c(O)c1)c1ccccc1O	63.9	78.3
3.2		O=C(/C=C/c1ccccc1)c1ccccc1 [CHALCONE]		

More lines, now with the values behind:

SMILES	logP [1]	IC50 [2] [µM]	IC50 (BT-20) [µM]	IC50 (BXPC-3) [µM]
O=C(/C=C/c1ccc(O)c(O)c1O)c1ccccc1O	2.03	13.7	61.7	213
O=C(/C=C/c1ccc(F)c(F)c1F)c1ccccc1O	3.67	7.31	56.6	34.7
O=C1O[C@H]([C@@H](O)CO)C(O)=C1O [ASCORBIC ACID]		5.43		
